Series [1] is described as follows: Acute toxicity in po dosed Albino-Swiss mouse assessed as hyperventilation administered as single dose measured after 5 hrs until day 14. Type of series: organism-based. Conditions: in vivo. In a few lines:
(§1)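 Oral single dose given as a suspension in 5% ethyl acetate (5 mL/kg), in increasing doses up to 2000 mg/kg, following WHO and OECD guidelines. Animals were observed from 5 h after dosing, then daily until day 14, for disorientation, hyperactivity, piloerection and hyperventilation. LD50 was fitted by nonlinear regression of percent deaths versus dose. n = 6 per group.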

A short description of series [2]: Acute toxicity in po dosed Albino-Swiss mouse assessed as piloerection administered as single dose measured after 5 hrs until day 14. Type of series: organism-based. Conditions: in vivo. In a few lines: as §1
The nature of series [3]: Acute toxicity in po dosed Albino-Swiss mouse assessed as hyperactivity administered as single dose measured after 5 hrs until day 14. Format: organism-based. Conditions: in vivo. In a few lines: as §1
Series [4] in a line: Acute toxicity in po dosed Albino-Swiss mouse assessed as disorientation administered as single dose measured after 5 hrs until day 14. Type of series: organism-based. Conditions: in vivo. In a few lines: as §1
Series [5] has as its system Mus musculus. Nature of the series: Toxicity in Albino-Swiss mouse assessed as forced motor activity at 10 mg/kg, po measured after 60 mins by rota-rod test. Type of series: organism-based. Also on record: dose 10 mg/kg, route oral. Conditions: in vivo, 1 h. In a few lines: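 Mice, 6 per group, trained twice the day before to stay 5 min on a rotating roller at 10 rev/min. Next day given 10 mg/kg p.o. (suspension in 5% ethyl acetate, 5 mL/kg) or vehicle, then placed on the roller 60 min later for 5 min. Read-out was number of falls; mean ± SD, ANOVA with Bonferroni.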

The subject of series [6] is Mus musculus. The series is described as follows: Toxicity in Albino-Swiss mouse assessed as spontaneous locomotor activity at 10 mg/kg, po measured after 60 mins by open-field test. Type of series: organism-based. Also on record: dose 10 mg/kg, route oral. Conditions: in vivo, 1 h. An outline of the steps:
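Oral dosing at 10 mg/kg (5% ethyl acetate suspension, 5 mL/kg) or vehicle, 6 mice per group. At 60 min each mouse was placed alone in a chamber with the floor divided into 50 squares of 5 × 5 cm. Squares walked during 5 min were counted; mean ± SD, ANOVA with Bonferroni.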

Series [7] deals with Mus musculus. The series is described as follows: Antinociceptive activity in Albino-Swiss mouse assessed as increase in thermal-stimulus induced tail flick latency at 10 mg/kg, po measured over 20 to 120 mins. Also on record: dose 10 mg/kg. Format: functional, organism-based. An outline of the steps: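 Mice, 6 per group, dosed orally at 10 mg/kg as a suspension in 5% ethyl acetate vehicle (5 mL/kg). Light intensity set so baseline latency fell at 4–6 s; animals outside this range were excluded. Two pre-dose latencies averaged as baseline, then six readings at 20-min intervals. Reported as percentage increase over baseline per time point, or as AUC (trapezoid rule) over 20–120 min.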
A general note: Thermal pain tests record how soon the animal reacts.

For series [8], the system named is Mus musculus. The series is described as follows: Antinociceptive activity in po dosed Albino-Swiss mouse assessed as acetic acid-induced abdominal writhing compound administered 30 mins prior challenge measured over 30 mins post acetic acid challenge. Format: functional. Conditions: Abdomen. An outline of the steps:
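Mice were dosed orally at 1, 5 and 10 mg/kg as a suspension in 5% ethyl acetate vehicle (5 mL/kg). Acetic acid 1.2% (v/v) was then given ip, and writhes (abdominal contraction, body stretching, hind-limb extension) were counted for 30 min from injection. n = 6 per group. ED50 (µmol/kg) was obtained by sigmoidal dose-response nonlinear regression.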
For orientation: Writhing tests count abdominal constrictions after an irritant is injected.

Series [9] relates to Mus musculus. The series is described as follows: Ratio of diclofenac ED50 to compound ED50 for antinociceptive activity in po dosed Albino-Swiss mouse assessed as acetic acid-induced abdominal writhing compound administered 30 mins prior challenge measured over 30 mins post acetic acid challenge. Type of series: functional, Abdomen.

The source made the active and inactive calls. The calls are words filed in the database; no cut-off is given here.

Broadly, the LD50 is the dose at which mortality reaches 50%. One may read the ED50 as the midpoint of the dose-response relation.

As to `CC(C)Cc1ccc(C(C)C(=O)OC[C@@H]2C[C@H](Cl)C[C@H](c3cccc4ccccc34)O2)cc1` (mixture of isomers), the LD50 at 5 h in series [1], in series [2], in series [3] and in series [4] was greater than 2000 mg/kg throughout. In addition, the Activity entry with Mus musculus [5] and with Mus musculus [6] was “Non-toxic” throughout. Moreover, the outcome with Mus musculus [7] was Active. Besides, the ED50 with Mus musculus [8] was determined as 10.3 µmol/kg.

For `COc1ccc2c(c1)c(CC(=O)O)c(C)n2C(=O)c1ccc(Cl)cc1` [INDOMETHACIN], the ED50 in the series with Mus musculus [8] worked out at 72.6 µmol/kg.

Take `COc1ccc2cc([C@H](C)C(=O)O)ccc2c1` [NAPROXEN]: in the series with Mus musculus [8], the 50% effective dose (ED50) was 21.8 µmol/kg.

Take `O=C(Cc1ccccc1Nc1c(Cl)cccc1Cl)OC[C@@H]1C[C@H](Cl)C[C@H](c2cccc3ccccc23)O1` (racemic): the median lethal dose (LD50) at 5 h in series [1], in [2], in series [3] and in series [4] was greater than 2000 mg/kg in each case. For the same compound, the Activity result in the series with Mus musculus [5] and in the series on Mus musculus [6] was “Non-toxic” throughout. In addition, the outcome with Mus musculus [7] was Active. Also, the “Ratio ED50” value in the series on Mus musculus [9] was greater than 10. Also, in the series on Mus musculus [8], the 50% effective dose (ED50) was 3.17 µmol/kg.

On to `OC[C@@H]1C[C@H](Cl)C[C@H](c2cccc3ccccc23)O1` (racemic), for which the ED50 in the series on Mus musculus [8] amounted to 28 µmol/kg.

As for `CC(C)Cc1ccc(C(C)C(=O)O)cc1` (stereo unspecified) [IBUPROFEN], in the series with Mus musculus [8], the median effective dose (ED50) turned out to be 60.3 µmol/kg.

Regarding `COc1ccc2cc(C(C)C(=O)OC[C@@H]3C[C@H](Cl)C[C@H](c4cccc5ccccc45)O3)ccc2c1` (mixture of isomers), the LD50 at 5 h in [1], in series [2], in [3] and in series [4] was greater than 2000 mg/kg in each case. Besides, the Activity result with Mus musculus [5] and in the series on Mus musculus [6] was “Non-toxic” throughout. Moreover, in the series with Mus musculus [7], the result was Active. Also, in the series with Mus musculus [8], the ED50 worked out at 4.6 µmol/kg.

`CC(=O)Oc1ccccc1C(=O)O` [ASPIRIN]: the ED50 in the series with Mus musculus [8] stood at 44.2 µmol/kg.

As to `CC(C(=O)OC[C@@H]1C[C@H](Cl)C[C@H](c2cccc3ccccc23)O1)c1cccc(C(=O)c2ccccc2)c1` (mixture of isomers), the LD50 at 5 h in series [1], in [2], in series [3] and in series [4] was greater than 2000 mg/kg in each case. Further, the Activity result with Mus musculus [5] and in the series on Mus musculus [6] was “Non-toxic” each time. Moreover, the outcome in the series with Mus musculus [7] was Active. In addition, in the series with Mus musculus [8], the median effective dose (ED50) was found to be 14 µmol/kg.

For `CC(=O)Oc1ccccc1C(=O)OC[C@@H]1C[C@H](Cl)C[C@H](c2cccc3ccccc23)O1` (racemic), the LD50 at 5 h in [1], in series [2], in series [3] and in [4] was greater than 2000 mg/kg in each case. Besides, the Activity result with Mus musculus [5] and with Mus musculus [6] was “Non-toxic” in each case. In addition, the outcome in the series with Mus musculus [7] was Active. Also, in the series on Mus musculus [8], the ED50 stood at 20.4 µmol/kg.

For the compound `COc1ccc2c(c1)c(CC(=O)OC[C@@H]1C[C@H](Cl)C[C@H](c3cccc4ccccc34)O1)c(C)n2C(=O)c1ccc(Cl)cc1` (racemic), the LD50 at 5 h in [1], in [2], in series [3] and in series [4] was greater than 2000 mg/kg in each case. Also, the Activity result in the series with Mus musculus [5] and in the series with Mus musculus [6] was “Non-toxic” in each case. For the same compound, the result with Mus musculus [7] was Active. Also, the ED50 with Mus musculus [8] is 13.8 µmol/kg.

`CC(C(=O)O)c1cccc(C(=O)c2ccccc2)c1` (stereo unspecified) [KETOPROFEN]: the ED50 in the series with Mus musculus [8] was 46.6 µmol/kg.

`O=C(O)Cc1ccccc1Nc1c(Cl)cccc1Cl` [DICLOFENAC POTASSIUM]: the 50% effective dose (ED50) in the series on Mus musculus [8] came out at 32.5 µmol/kg.

These data come from ChEMBL document CHEMBL2417427, “High analgesic and anti-inflammatory in vivo activities of six new hybrids NSAIAs tetrahydropyran derivatives” (Bioorg Med Chem, 2013).
